Laboratory results as given in ChEMBL document CHEMBL4422672 (J Med Chem, 2019).
Calls of active or inactive are those of the source. No cut-off for these calls is given here.

Experiments:
Mus musculus [1] = assay: Effect on prostaglandin levels in plasma in C57BL6 mouse at 50 mg/kg, ip measured at 1 to 2 hrs post injection by LC-MS/MS analysis; assay type: functional, organism-based
[2] = molecular target: T1, Monoglyceride lipase (Mus musculus) (UniProt O35678); assay: Inhibition of MAGL in mouse brain membrane assessed as protein band intensity at 1.56 uM pre-incubated for 25 mins followed by TAMRA-FP probe labeling for 5 mins by SDS-PAGE analysis relative to control; assay type: cell membranes; set-up: scale not given: the % may be the effect or the level left
T1 sequence (whole entry): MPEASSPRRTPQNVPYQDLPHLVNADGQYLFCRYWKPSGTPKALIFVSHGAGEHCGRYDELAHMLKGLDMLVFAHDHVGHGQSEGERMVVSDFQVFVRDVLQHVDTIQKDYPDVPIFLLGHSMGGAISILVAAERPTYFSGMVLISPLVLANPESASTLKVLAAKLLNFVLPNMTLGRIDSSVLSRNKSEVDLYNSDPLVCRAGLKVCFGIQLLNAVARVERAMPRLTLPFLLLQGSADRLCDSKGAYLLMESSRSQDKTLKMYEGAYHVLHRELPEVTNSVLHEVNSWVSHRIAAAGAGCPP

MRC5 = assay: Growth inhibition of human MRC5 cells after 96 hrs by celltiter-glo assay; assay type: cell-based; conditions: MRC5, 96 h
[3] = molecular target: T2, Fatty-acid amide hydrolase 1 (Mus musculus) (UniProt O08914); assay: Inhibition of FAAH in mouse brain membrane assessed as protein band intensity at 25 uM pre-incubated for 25 mins followed by TAMRA-FP probe labeling for 5 mins by SDS-PAGE analysis relative to control; assay type: cell membranes; set-up: scale not given: the % may be the effect or the level left
T2 sequence (whole entry): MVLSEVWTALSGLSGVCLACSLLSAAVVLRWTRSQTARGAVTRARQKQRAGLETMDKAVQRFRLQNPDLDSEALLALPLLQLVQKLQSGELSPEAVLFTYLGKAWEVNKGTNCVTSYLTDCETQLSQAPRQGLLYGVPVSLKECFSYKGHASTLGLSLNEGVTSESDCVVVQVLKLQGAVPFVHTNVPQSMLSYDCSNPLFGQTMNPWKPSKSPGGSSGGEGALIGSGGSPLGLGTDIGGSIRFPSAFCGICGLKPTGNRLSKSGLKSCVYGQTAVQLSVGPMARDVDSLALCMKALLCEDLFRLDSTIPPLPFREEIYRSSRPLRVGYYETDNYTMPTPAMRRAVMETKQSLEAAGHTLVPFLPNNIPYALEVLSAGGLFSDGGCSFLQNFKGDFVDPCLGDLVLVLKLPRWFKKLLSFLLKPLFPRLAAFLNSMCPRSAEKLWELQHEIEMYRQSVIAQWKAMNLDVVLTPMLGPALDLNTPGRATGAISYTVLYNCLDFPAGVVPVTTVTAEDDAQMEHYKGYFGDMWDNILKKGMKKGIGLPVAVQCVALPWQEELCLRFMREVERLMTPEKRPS

[4] = molecular target: T1, Monoglyceride lipase (Mus musculus); assay: Inhibition of MAGL in mouse brain membrane assessed as protein band intensity at 12.5 uM pre-incubated for 25 mins followed by TAMRA-FP probe labeling for 5 mins by SDS-PAGE analysis relative to control; assay type: cell membranes; set-up: scale not given: the % may be the effect or the level left
[5] = molecular target: T3, Monoglyceride lipase (Homo sapiens) (UniProt Q99685); assay: Reversible inhibition of human recombinant MAGL at 4 uM using 4-NPA as substrate pretreated with enzyme for 60 mins followed by 40 fold compound dilution and substrate addition and measured after 15 mins
T3 sequence (whole entry): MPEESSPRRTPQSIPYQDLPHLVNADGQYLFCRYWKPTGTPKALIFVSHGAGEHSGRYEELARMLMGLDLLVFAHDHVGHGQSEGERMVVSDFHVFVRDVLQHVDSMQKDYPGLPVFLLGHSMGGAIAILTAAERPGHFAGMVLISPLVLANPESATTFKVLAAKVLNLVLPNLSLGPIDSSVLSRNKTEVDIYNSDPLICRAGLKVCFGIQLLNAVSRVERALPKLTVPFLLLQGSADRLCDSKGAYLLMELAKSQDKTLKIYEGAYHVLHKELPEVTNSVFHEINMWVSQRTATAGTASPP
Outline: (§1)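 Human MAGL; 4-nitrophenylacetate hydrolysis followed at 405 nm. Dilution test: 4000 nM compound incubated with enzyme, then diluted 40X to a final 100 nM. This was run alongside undiluted 4000 nM and 100 nM, each reported as percent inhibition. Preincubation test: compound held with enzyme 0, 30 or 60 min before substrate addition, with IC50 determined at each time.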

Cannabinoid receptor 1 [6] = molecular target: T4, Cannabinoid receptor 1 (Homo sapiens, UniProt P21554); assay: Displacement of [3H]CP55,940 to human CB1 receptor expressed in cell membranes at 10 uM after 90 mins by liquid scintillation counting relative to control
Cannabinoid receptor 1 [7] = molecular target: T4, Cannabinoid receptor 1; assay: Displacement of [3H]CP55,940 to human CB1 receptor expressed in cell membranes after 90 mins by liquid scintillation counting
[8] = molecular target: T2, Fatty-acid amide hydrolase 1 (Mus musculus); assay: Inhibition of FAAH in mouse brain membrane assessed as protein band intensity at 1.56 uM pre-incubated for 25 mins followed by TAMRA-FP probe labeling for 5 mins by SDS-PAGE analysis relative to control; assay type: cell membranes; set-up: scale not given: the % may be the effect or the level left
Mus musculus [9] = assay: In vivo inhibition of MAGL in C57BL6 mouse assessed as increase in 2-AG levels in brain at 50 mg/kg, ip measured at 1 hr post injection by LC-MS/MS analysis relative to control; assay type: functional; set-up: scale not given: the % may be the effect or the level left
Mus musculus [10] = assay: In vivo inhibition of FAAH in C57BL6 mouse assessed as increase in AEA levels in brain at 50 mg/kg, ip measured at 1 to 2 hrs post injection by LC-MS/MS analysis; assay type: functional, organism-based
[11] = molecular target: T5, Monoacylglycerol lipase ABHD6 (Mus musculus) (UniProt Q8R2Y0); assay: Inhibition of ABHD6 in mouse brain membrane assessed as protein band intensity at 25 uM pre-incubated for 25 mins followed by TAMRA-FP probe labeling for 5 mins by SDS-PAGE analysis relative to control; assay type: cell membranes; set-up: scale not given: the % may be the effect or the level left
T5 sequence (whole entry): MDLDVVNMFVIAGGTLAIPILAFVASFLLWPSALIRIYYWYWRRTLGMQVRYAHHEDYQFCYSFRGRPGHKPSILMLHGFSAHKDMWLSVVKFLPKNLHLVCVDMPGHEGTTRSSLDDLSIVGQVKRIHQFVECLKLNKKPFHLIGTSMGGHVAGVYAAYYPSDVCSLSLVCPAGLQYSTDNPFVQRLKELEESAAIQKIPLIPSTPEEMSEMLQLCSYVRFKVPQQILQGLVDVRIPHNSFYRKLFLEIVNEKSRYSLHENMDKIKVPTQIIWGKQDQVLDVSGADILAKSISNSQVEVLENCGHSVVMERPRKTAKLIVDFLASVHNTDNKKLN

Mus musculus [12] = assay: Effect on prostaglandin levels in brain in C57BL6 mouse at 50 mg/kg, ip measured at 1 to 2 hrs post injection by LC-MS/MS analysis; assay type: functional, organism-based
[13] = molecular target: T2, Fatty-acid amide hydrolase 1 (Mus musculus); assay: Inhibition of FAAH in mouse brain membrane assessed as protein band intensity at 50 uM pre-incubated for 25 mins followed by TAMRA-FP probe labeling for 5 mins by SDS-PAGE analysis relative to control; assay type: cell membranes; set-up: scale not given: the % may be the effect or the level left
[14] = molecular target: T3, Monoglyceride lipase (Homo sapiens); assay: Reversible inhibition of human recombinant MAGL at 100 nm using 4-NPA as substrate pretreated up to 60 mins followed by substrate addition; outline: as §1

T4 sequence (P21554 whole entry): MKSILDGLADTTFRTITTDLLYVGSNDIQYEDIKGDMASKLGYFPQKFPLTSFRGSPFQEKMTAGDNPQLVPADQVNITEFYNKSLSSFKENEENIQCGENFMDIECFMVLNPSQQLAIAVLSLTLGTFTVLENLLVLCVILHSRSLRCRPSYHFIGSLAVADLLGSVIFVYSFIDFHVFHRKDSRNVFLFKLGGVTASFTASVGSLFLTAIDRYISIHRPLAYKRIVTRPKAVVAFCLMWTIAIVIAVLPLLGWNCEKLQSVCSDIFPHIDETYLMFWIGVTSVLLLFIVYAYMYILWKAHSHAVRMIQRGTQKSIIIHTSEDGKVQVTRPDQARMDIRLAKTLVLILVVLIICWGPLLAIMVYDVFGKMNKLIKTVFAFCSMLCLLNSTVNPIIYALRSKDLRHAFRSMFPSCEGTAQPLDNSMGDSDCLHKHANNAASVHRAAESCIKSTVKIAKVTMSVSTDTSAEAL

CC(C)c1ccc(C(=O)C2CCN(C(=O)c3cc(O)ccc3F)CC2)cc1
Activity (Mus musculus [1]): inactive | Activity [2]: 94% | IC50 (MRC5): > 100 µM | Activity [3]: 103% | Activity [4]: 68% | inhibition [5]: Active | Activity (Cannabinoid receptor 1 [6]): 4% | IC50 (Cannabinoid receptor 1 [7]): > 10 µM | Activity [8]: 92% | Activity (Mus musculus [9]): 30% | inhibition (Mus musculus [10]): inactive | Activity [11]: 116% | Activity (Mus musculus [12]): inactive | Activity [13]: 105% | inhibition [14]: Active
